Activity calls are given as the source filed them. The rule behind the calls is not given here.
Key:
AGS [1] = test: Potentiation of TRAIL-induced cytotoxicity against human AGS cells assessed as reduction in cell viability at 10 to 30 uM measured after 24 hrs by FMCA method; type: functional, cell-based
Outline: (§1)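 FMCA viability assay in TRAIL-resistant AGS cells or HEK293 cells (HEK293 in DMEM, 10% FBS, 1% penicillin-streptomycin). Cells are seeded at 6 × 10^3 per well, left 24 h at 37 °C in 5% CO2, then exposed to test sample at several doses with or without TRAIL (100 ng/mL) for 24 h. Cells are PBS-washed and given […] (10 μg/mL) in PBS for 1 h at 37 °C. Fluorescence is read at ex 485/em 538 nm. Means ± SD, n = 4; luteolin is the positive control and DMSO the negative control.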

AGS [2] = test: Potentiation of TRAIL-induced cytotoxicity against human AGS cells assessed as reduction in cell viability at 40 to 120 uM measured after 24 hrs by FMCA method; type: functional, cell-based; outline: as §1
AGS [3] = test: Potentiation of TRAIL-induced cytotoxicity against human AGS cells assessed as reduction in cell viability at 5 to 30 uM measured after 24 hrs by FMCA method; type: functional, cell-based; outline: as §1
AGS [4] = test: Potentiation of TRAIL-induced cytotoxicity against human AGS cells assessed as reduction in cell viability at 10 to 50 uM measured after 24 hrs by FMCA method; type: functional, cell-based; outline: as §1
AGS [5] = test: Potentiation of TRAIL-induced cytotoxicity against human AGS cells assessed as reduction in cell viability at 20 to 60 uM measured after 24 hrs by FMCA method; type: functional, cell-based; outline: as §1
AGS [6] = test: Potentiation of TRAIL-induced cytotoxicity against human AGS cells assessed as reduction in cell viability at 10 to 40 uM measured after 24 hrs by FMCA method; type: functional, cell-based; outline: as §1
AGS [7] = test: Potentiation of TRAIL-induced cytotoxicity against human AGS cells assessed as reduction in cell viability at 20 to 80 uM measured after 24 hrs by FMCA method; type: functional, cell-based; outline: as §1
[8] = Downregulation of c-FLIP expression in human AGS cells at 8 to 24 uM measured after 24 hrs by Western blot analysis; type: functional, cell-based
Outline: (§2)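 Western blot in AGS cells. Cells are seeded for 24 h and treated with compound at the indicated concentrations for 24 h. Lysis is in Tris·HCl (20 mM, pH 7.4), NaCl 150 mM, 0.5% Triton X-100, 0.5% deoxycholate, EDTA 10 mM, orthovanadate 1 mM, NaF 0.1 mM and protease inhibitors. Proteins are run on 12.5% SDS-PAGE and transferred to PVDF, blocked in 5% milk/TBST, probed with primary and then HRP secondary antibodies, and detected by ECL. β-Actin is the internal control.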

[9] = Cytotoxicity against HEK293 cells assessed as reduction in cell viability up to 30 uM measured after 24 hrs in presence of TRIAL by FMCA method; type: toxicity, cell-based; settings: human, hek293, 24 h; outline: as §1
[10] = Upregulation of CHOP expression in human AGS cells measured after 24 hrs by Western blot analysis; type: functional, cell-based; outline: as §2
[11] = Upregulation of cleaved caspase9 expression in human AGS cells at 8 to 24 uM measured after 24 hrs by Western blot analysis; type: functional, cell-based; outline: as §2
[12] = Downregulation of GSK-3beta protein expression in human AGS cells measured after 24 hrs by Western blot analysis; type: functional, cell-based; outline: as §2
AGS [13] = test: Induction of apoptosis in human AGS cells assessed as cleaved caspase9 level at 16 uM measured after 24 hrs by Western blot analysis relative to control; type: functional
Outline: (§3)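 Western blot in AGS cells for cleaved caspases-3, -8 and -9. Cells are seeded for 24 h, then given compound at 16 μM, TRAIL (100 ng/mL), or both together for 24 h. Lysates are made in the Tris/Triton/deoxycholate lysis buffer with protease inhibitors and run on 12.5% SDS-PAGE. Proteins are transferred to PVDF, immunodetected with HRP secondary antibodies and read by ECL chemiluminescence.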

[14] = Upregulation of Fas protein expression in human AGS cells measured after 24 hrs by Western blot analysis; type: functional, cell-based; outline: as §2
[15] = Downregulation of Bcl2 protein expression in human AGS cells measured after 24 hrs by Western blot analysis; type: functional, cell-based; outline: as §2
AGS [16] = test: Potentiation of TRAIL-induced cytotoxicity in human AGS cells assessed as reduction in cell viability at 5 to 25 uM measured after 24 hrs by FMCA method; type: functional, cell-based; outline: as §1
AGS [17] = test: Induction of apoptosis in human AGS cells assessed as cleaved caspase3 level at 16 uM measured after 24 hrs by Western blot analysis relative to control; type: functional; outline: as §3
AGS [18] = test: Potentiation of TRAIL-induced apoptosis in human AGS cells assessed as increase in cleaved caspase3 level at 16 uM measured after 24 hrs by Western blot analysis; type: functional; outline: as §3
AGS [19] = test: Potentiation of TRAIL-induced apoptosis in human AGS cells assessed as increase in cleaved caspase9 level at 16 uM measured after 24 hrs by Western blot analysis; type: functional; outline: as §3
[20] = Upregulation of Bax protein expression in human AGS cells at 8 to 24 uM measured after 24 hrs by Western blot analysis; type: functional, cell-based; outline: as §2
[21] = Upregulation of cleaved caspase-8 expression in human AGS cells at 8 to 24 uM measured after 24 hrs by Western blot analysis; type: functional, cell-based; outline: as §2
[22] = Upregulation of cleaved caspase3 expression in human AGS cells at 8 to 24 uM measured after 24 hrs by Western blot analysis; type: functional, cell-based; outline: as §2
[23] = Upregulation of DR4 protein expression in human AGS cells measured after 24 hrs by Western blot analysis; type: functional, cell-based; outline: as §2
AGS [24] = test: Potentiation of TRAIL-induced apoptosis in human AGS cells assessed as increase in cleaved caspase8 level at 16 uM measured after 24 hrs by Western blot analysis; type: functional; outline: as §3
[25] = Upregulation of p53 protein expression in human AGS cells measured after 24 hrs by Western blot analysis; type: functional, cell-based; outline: as §2
AGS [26] = test: Induction of apoptosis in human AGS cells assessed as cleaved caspase8 level at 16 uM measured after 24 hrs by Western blot analysis relative to control; type: functional; outline: as §3
[27] = Upregulation of DR5 protein expression in human AGS cells measured after 24 hrs by Western blot analysis; type: functional, cell-based; outline: as §2

In the case of `C=C[C@]1(C)C=C2[C@H](O)[C@@H](OC(C)=O)[C@H]3C(C)(C)CC[C@H](O)[C@]3(C)[C@@]2(O)CC1`, the Activity (AGS [1]) is reported as “Active”.
For `C=C[C@]1(C)C=C2C[C@@H](O)[C@H]3C(C)(C)CC[C@H](O)[C@]3(C)[C@@]2(O)CC1`, the Activity (AGS [2]) was “Active”.
For `C=C[C@]1(C)C=C2CC[C@H]3C(C)(C)CC[C@H](O)[C@]3(C)[C@@]2(O)CC1`, the Activity (AGS [3]) was “Active”.
In the case of `C=C[C@]1(C)C=C2[C@@H](O)C[C@H]3C(C)(C)CCC[C@]3(C)[C@@]2(O)[C@H](O)C1`, the Activity (AGS [1]) is reported as “Active”.
With `C=C[C@@]1(C)CCC2=C([C@H](OC)[C@@H](O)[C@H]3C(C)(C)CCC[C@]23C)[C@@H]1OC` the Activity (AGS [1]) was “Active”.
For `C=C[C@]1(C)C=C2C[C@@H](O)[C@H]3C(C)(C)[C@H](O)C[C@H](O)[C@]3(C)[C@H]2CC1`, the Activity (AGS [4]) was “Active”.
With `C=C[C@]1(C)C=C2[C@H](O)C[C@H]3C(C)(C)CC[C@H](O)[C@]3(C)[C@@]2(O)CC1` the Activity (AGS [5]) was “Active”.
In the case of `C=C[C@]1(C)C=C2C[C@@H](OC(C)=O)[C@H]3C(C)(C)CCC(=O)[C@]3(C)[C@@]2(O)CC1`, the Activity (AGS [6]) is reported as “Active”.
In the case of `C=C[C@]1(C)C=C2C[C@@H](O)[C@H]3C(C)(C)CCC(=O)[C@]3(C)[C@@]2(O)CC1`, the Activity (AGS [6]) is reported as “Active”.
In the case of `C=C[C@]1(C)C=C2CC[C@H]3C(C)(C)C[C@H](O)[C@H](O)[C@]3(C)[C@H]2CC1`, the Activity (AGS [1]) is reported as “Active”.
For `C=C[C@@]1(C)C=C2CC[C@H]3C(C)(C)CC[C@H](O)[C@]3(C)[C@H]2[C@H](O)C1`, the Activity (AGS [1]) was “Active”.
For `C=C[C@@]1(C)CCC2=C([C@H](O)[C@@H](O)[C@H]3C(C)(C)CCC[C@]23C)[C@@H]1OC`, the Activity (AGS [5]) was “Active”.
With `C=C[C@@]1(C)CCC2=C(C[C@@H](O)[C@H]3C(C)(C)CCC[C@]23C)[C@H]1O` the Activity (AGS [4]) was “Active”.
In the case of `CC1=C[C@@H](O)[C@H](C(C)C)CC1=O`, the Activity (AGS [7]) is reported as “Active”.
For `C=C[C@@]1(C)CCC2=C(C[C@@H](O)[C@H]3C(C)(C)CC[C@H](O)[C@]23C)C1=O`, the Activity (AGS [7]) was “Active”.
In the case of `C=C[C@@]1(C)CCC2=C([C@H]1OC)[C@H](OC)[C@@H](O)[C@H]1C(C)(C)CCC[C@]21C`, the Activity (AGS [6]) is reported as “Active”.
For `C=C[C@]1(C)C=C2C[C@@H](OC(C)=O)[C@H]3C(C)(C)CC[C@H](O)[C@]3(C)[C@@]2(O)CC1`, the Activity [8] was “Active”, the Activity [9] was “Non-Toxic” and the Activity [10] was “Dose-dependent effect”. For the same compound, the Activity [11] was “Active”, the Activity [12] was “Dose-dependent effect” and the Activity (AGS [13]) was 15%. The Activity [14] was “Dose-dependent effect”, the Activity [15] was “Dose-dependent effect” and the Activity (AGS [16]) was “Active”. For the same compound, the Activity (AGS [17]) was 0%, the Activity (AGS [18]) was 68% and the Activity (AGS [19]) was 75%. The Activity [20] was “Active”, the Activity [21] was “Active” and the Activity [22] was “Active”. For the same compound, the Activity [23] was “Dose-dependent effect”, the Activity (AGS [24]) was 65% and the Activity [25] was “Dose-dependent effect”. For the same compound, the Activity (AGS [26]) was 0% and the Activity [27] was “Dose-dependent effect”.
In the case of `C=C[C@]1(C)C=C2[C@H](O)[C@@H](OC(C)=O)[C@H]3C(C)(C)CCC[C@]3(C)[C@@]2(O)CC1`, the Activity (AGS [1]) is reported as “Active”.

Reference: ChEMBL document CHEMBL3867441, “Boesenberols, Pimarane Diterpenes with TRAIL-Resistance-Overcoming Activity from Boesenbergia pandurata” (J Nat Prod, 2016)
